Results: ChEMBL document CHEMBL1240400, “Comparative in vitro activities of nemonoxacin (TG-873870), a novel nonfluorinated quinolone, and other quinolones against clinical isolates” (2010)
In brackets after ≈: the same amount, converted by molar mass.

Columns and labels:
Format in all cases: functional
[1] = tested on: Staphylococcus aureus; test: Antibacterial activity against ciprofloxacin and methicillin resistant Staphylococcus aureus by broth dilution method
Procedure, shortened: (§1)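 Clinical isolates tested by CLSI broth microdilution in panels holding serial twofold drug dilutions in cation-adjusted Mueller-Hinton broth. Final inoculum 5 × 10^5 CFU/ml was made from a 0.5 McFarland suspension. Plates were incubated overnight at 35°C in ambient air, and the MIC was read as the lowest concentration inhibiting growth. Quality control strains were included in each run.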

[2] = tested on: Staphylococcus epidermidis; test: Antibacterial activity against methicillin resistant coagulase negative Staphylococcus epidermidis by broth dilution method
[3] = tested on: Enterococcus faecalis; test: Antibacterial activity against Enterococcus faecalis by broth dilution method
[4] = tested on: Enterococcus faecalis; test: Antibacterial activity against vancomycin resistant Enterococcus faecalis by broth dilution method
[5] = tested on: Enterococcus faecium; test: Antibacterial activity against Enterococcus faecium by broth dilution method; procedure, shortened: as §1
[6] = tested on: Enterococcus faecium; test: Antibacterial activity against vancomycin resistant Enterococcus faecium by broth dilution method; procedure, shortened: as §1
[7] = tested on: Escherichia coli; test: Antibacterial activity against ciprofloxacin resistant Escherichia coli by broth dilution method; procedure, shortened: as §1
[8] = tested on: Escherichia coli; test: Antibacterial activity against ciprofloxacin susceptible Escherichia coli by broth dilution method
Procedure, shortened: (§2)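 Broth microdilution per CLSI in panels spanning a dilution range of each agent. Cation-adjusted Mueller-Hinton broth, final inoculum 5 × 10^5 CFU/ml from a 0.5 McFarland suspension. Incubated overnight at 35°C in ambient air, with quality control strains in each run. MIC reported; values at or below the lowest concentration tested are given as that concentration.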

[9] = tested on: Klebsiella pneumoniae; test: Antibacterial activity against Klebsiella pneumoniae by broth dilution method; procedure, shortened: as §2
[10] = tested on: Proteus mirabilis; test: Antibacterial activity against Proteus mirabilis by broth dilution method
[11] = tested on: Citrobacter freundii; test: Antibacterial activity against Citrobacter freundii by broth dilution method; procedure, shortened: as §2
[12] = tested on: Streptococcus pneumoniae; test: Antibacterial activity against Levofloxacin resistant Streptococcus pneumoniae by broth dilution method
Procedure, shortened: (§3)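 Streptococcus pneumoniae clinical isolates tested by CLSI broth microdilution. A 0.5 McFarland suspension was diluted into Mueller-Hinton broth with 3% lysed horse blood, then tested against serial drug dilutions. Plates were incubated overnight at 35°C in ambient air, and the MIC was read as the lowest inhibitory concentration. Quality control strains were included in each run.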

[13] = tested on: Streptococcus viridans; test: Antibacterial activity against Streptococcus viridans by broth dilution method
Procedure, shortened: (§4)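 Streptococci were tested by CLSI broth microdilution in Mueller-Hinton broth with 3% lysed horse blood, seeded from a 0.5 McFarland suspension. Incubated overnight at 35°C in ambient air, with quality control strains in each run. MIC taken over a per-agent dilution range.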

[14] = tested on: Acinetobacter baumannii; test: Antibacterial activity against Acinetobacter baumannii by broth dilution method; procedure, shortened: as §2
[15] = tested on: Pseudomonas aeruginosa; test: Antibacterial activity against Pseudomonas aeruginosa by broth dilution method
[16] = tested on: Haemophilus influenzae; test: Antibacterial activity against Haemophilus influenzae by broth dilution method
Procedure, shortened: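 Broth microdilution per CLSI using Haemophilus Test Medium broth, seeded from a 0.5 McFarland suspension. Incubated overnight at 35°C in ambient air, with quality control strains in each run. MIC read against a tested dilution range; values at the low limit are given as the lowest concentration.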

[17] = tested on: Neisseria gonorrhoeae; test: Antibacterial activity against ciprofloxacin resistant Neisseria gonorrhoeae isolates by broth dilution method
Procedure, shortened: (§5)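 Neisseria gonorrhoeae clinical isolates tested by CLSI broth microdilution in Mueller-Hinton broth with 3% lysed horse blood, inoculated from a 0.5 McFarland suspension. Plates were incubated overnight at 35°C in 5% CO2, and the MIC was read as the lowest inhibitory concentration. Quality control strains were included in each run.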

[18] = tested on: Neisseria gonorrhoeae; test: Antibacterial activity against levofloxacin resistant Neisseria gonorrhoeae isolates by broth dilution method; procedure, shortened: as §5
[19] = tested on: Neisseria gonorrhoeae; test: Antibacterial activity against moxifloxacin resistant Neisseria gonorrhoeae isolates by broth dilution method; procedure, shortened: as §5
[20] = tested on: Staphylococcus aureus; test: Antibacterial activity against methicillin susceptible Staphylococcus aureus by broth dilution method
[21] = tested on: Staphylococcus aureus; test: Antibacterial activity against ciprofloxacin susceptible and methicillin resistant Staphylococcus aureus by broth dilution method; procedure, shortened: as §1
[22] = tested on: Staphylococcus; test: Antibacterial activity against methicillin resistant coagulase negative Staphylococcus by broth dilution method
[23] = tested on: Enterobacter cloacae; test: Antibacterial activity against Enterobacter cloacae by broth dilution method
[24] = tested on: Streptococcus pneumoniae; test: Antibacterial activity against Levofloxacin susceptible Streptococcus pneumoniae by broth dilution method; procedure, shortened: as §3
[25] = tested on: Streptococcus pyogenes; test: Antibacterial activity against Streptococcus pyogenes by broth dilution method; procedure, shortened: as §4
[26] = tested on: Streptococcus agalactiae; test: Antibacterial activity against Streptococcus agalactiae by broth dilution method; procedure, shortened: as §4

Structure (SMILES): COc1c(N2C[C@@H]3CCCN[C@@H]3C2)c(F)cc2c(=O)c(C(=O)O)cn(C3CC3)c12 [MOXIFLOXACIN]
- MIC50 [1]: 4 µg/mL (≈ 9.96 µM)
- MIC90 [1]: 4 µg/mL (≈ 9.96 µM)
- MIC50 [2]: 0.12 µg/mL (≈ 0.299 µM)
- MIC90 [2]: 2 µg/mL (≈ 4.98 µM)
- MIC50 [3]: 0.5 µg/mL (≈ 1.25 µM)
- MIC90 [3]: > 8 µg/mL
- MIC50 [4]: 0.5 µg/mL (≈ 1.25 µM)
- MIC50 [5]: > 8 µg/mL
- MIC90 [5]: > 8 µg/mL
- MIC [6]: 1 µg/mL (≈ 2.49 µM)
- MIC50 [7]: > 8 µg/mL
- MIC90 [7]: > 8 µg/mL
- MIC50 [8]: 0.5 µg/mL (≈ 1.25 µM)
- MIC90 [8]: 1 µg/mL (≈ 2.49 µM)
- MIC50 [9]: 4 µg/mL (≈ 9.96 µM)
- MIC90 [9]: > 8 µg/mL
- MIC50 [10]: 8 µg/mL (≈ 19.9 µM)
- MIC90 [10]: > 8 µg/mL
- MIC50 [11]: 0.5 µg/mL (≈ 1.25 µM)
- MIC90 [11]: 8 µg/mL (≈ 19.9 µM)
- MIC [12]: 2 µg/mL (≈ 4.98 µM)
- MIC50 [12]: 2 µg/mL (≈ 4.98 µM)
- MIC90 [12]: 8 µg/mL (≈ 19.9 µM)
- MIC50 [13]: 0.12 µg/mL (≈ 0.299 µM)
- MIC90 [13]: 0.25 µg/mL (≈ 0.623 µM)
- MIC50 [14]: 1 µg/mL (≈ 2.49 µM)
- MIC90 [14]: > 8 µg/mL
- MIC50 [15]: > 8 µg/mL
- MIC90 [15]: > 8 µg/mL
- MIC50 [16]: 0.25 µg/mL (≈ 0.623 µM)
- MIC90 [16]: > 8 µg/mL
- MIC [17]: 2 µg/mL (≈ 4.98 µM)
- MIC [18]: 1 µg/mL (≈ 2.49 µM)
- MIC [19]: 0.5 µg/mL (≈ 1.25 µM)

Structure (SMILES): CN(C)c1cc(NC(=O)CNC(C)(C)C)c(O)c2c1C[C@H]1C[C@H]3[C@H](N(C)C)C(O)=C(C(N)=O)C(=O)[C@@]3(O)C(O)=C1C2=O [TIGECYCLINE]
- MIC50 [20]: 0.12 µg/mL (≈ 0.205 µM)
- MIC90 [20]: 0.25 µg/mL (≈ 0.427 µM)
- MIC50 [21]: 0.25 µg/mL (≈ 0.427 µM)
- MIC90 [21]: 0.25 µg/mL (≈ 0.427 µM)
- MIC50 [1]: 0.25 µg/mL (≈ 0.427 µM)
- MIC90 [1]: 0.5 µg/mL (≈ 0.854 µM)
- MIC50 [22]: 0.25 µg/mL (≈ 0.427 µM)
- MIC90 [22]: 0.5 µg/mL (≈ 0.854 µM)
- MIC50 [2]: 0.25 µg/mL (≈ 0.427 µM)
- MIC90 [2]: 0.5 µg/mL (≈ 0.854 µM)
- MIC50 [3]: 0.25 µg/mL (≈ 0.427 µM)
- MIC90 [3]: 0.25 µg/mL (≈ 0.427 µM)
- MIC50 [4]: 0.25 µg/mL (≈ 0.427 µM)
- MIC90 [4]: 0.25 µg/mL (≈ 0.427 µM)
- MIC50 [5]: 0.06 µg/mL (≈ 0.102 µM)
- MIC90 [5]: 0.12 µg/mL (≈ 0.205 µM)
- MIC50 [6]: 0.06 µg/mL (≈ 0.102 µM)
- MIC90 [6]: 0.12 µg/mL (≈ 0.205 µM)
- MIC50 [7]: 0.25 µg/mL (≈ 0.427 µM)
- MIC90 [7]: > 8 µg/mL
- MIC50 [8]: 0.25 µg/mL (≈ 0.427 µM)
- MIC90 [8]: 0.5 µg/mL (≈ 0.854 µM)
- MIC50 [9]: 0.5 µg/mL (≈ 0.854 µM)
- MIC90 [9]: 1 µg/mL (≈ 1.71 µM)
- MIC50 [23]: 0.5 µg/mL (≈ 0.854 µM)
- MIC90 [23]: 2 µg/mL (≈ 3.41 µM)
- MIC50 [10]: 2 µg/mL (≈ 3.41 µM)
- MIC90 [10]: 4 µg/mL (≈ 6.83 µM)
- MIC [11]: 0.25 µg/mL (≈ 0.427 µM)
- MIC50 [11]: 0.25 µg/mL (≈ 0.427 µM)
- MIC90 [11]: 0.5 µg/mL (≈ 0.854 µM)
- MIC [24]: 0.08 µg/mL (≈ 0.137 µM)
- MIC50 [24]: 0.03 µg/mL (≈ 0.0512 µM)
- MIC90 [24]: 0.06 µg/mL (≈ 0.102 µM)
- MIC50 [12]: 0.06 µg/mL (≈ 0.102 µM)
- MIC90 [12]: 0.06 µg/mL (≈ 0.102 µM)
- MIC50 [25]: 0.03 µg/mL (≈ 0.0512 µM)
- MIC90 [25]: 0.06 µg/mL (≈ 0.102 µM)
- MIC [26]: 0.03 µg/mL (≈ 0.0512 µM)
- MIC50 [26]: 0.03 µg/mL (≈ 0.0512 µM)
- MIC90 [26]: 0.06 µg/mL (≈ 0.102 µM)
- MIC50 [13]: 0.06 µg/mL (≈ 0.102 µM)
- MIC90 [13]: 0.12 µg/mL (≈ 0.205 µM)
- MIC50 [14]: 1 µg/mL (≈ 1.71 µM)
- MIC90 [14]: 2 µg/mL (≈ 3.41 µM)
- MIC50 [15]: 8 µg/mL (≈ 13.7 µM)
- MIC90 [15]: > 8 µg/mL
- MIC50 [16]: 0.5 µg/mL (≈ 0.854 µM)
- MIC90 [16]: 1 µg/mL (≈ 1.71 µM)
